Twelve compounds from ChEMBL document CHEMBL3792341, “Substituted quinazolinones as kinase inhibitors endowed with anti-fibrotic properties” (Eur J Med Chem, 2016) can be followed below.

Calls of active or inactive are those of the source. The rule behind the calls is not given here.

The target in data set [1] is Vascular endothelial growth factor receptor 2 (Homo sapiens) (UniProt P35968). Briefly: Inhibition of human KDR using […] as substrate at 1 uM measured after 20 mins at 30 degC by liquid scintillation counting method in presence of [gamma-32P]-ATP.
Vascular endothelial growth factor receptor 2 (Homo sapiens), sequence (P35968 whole entry): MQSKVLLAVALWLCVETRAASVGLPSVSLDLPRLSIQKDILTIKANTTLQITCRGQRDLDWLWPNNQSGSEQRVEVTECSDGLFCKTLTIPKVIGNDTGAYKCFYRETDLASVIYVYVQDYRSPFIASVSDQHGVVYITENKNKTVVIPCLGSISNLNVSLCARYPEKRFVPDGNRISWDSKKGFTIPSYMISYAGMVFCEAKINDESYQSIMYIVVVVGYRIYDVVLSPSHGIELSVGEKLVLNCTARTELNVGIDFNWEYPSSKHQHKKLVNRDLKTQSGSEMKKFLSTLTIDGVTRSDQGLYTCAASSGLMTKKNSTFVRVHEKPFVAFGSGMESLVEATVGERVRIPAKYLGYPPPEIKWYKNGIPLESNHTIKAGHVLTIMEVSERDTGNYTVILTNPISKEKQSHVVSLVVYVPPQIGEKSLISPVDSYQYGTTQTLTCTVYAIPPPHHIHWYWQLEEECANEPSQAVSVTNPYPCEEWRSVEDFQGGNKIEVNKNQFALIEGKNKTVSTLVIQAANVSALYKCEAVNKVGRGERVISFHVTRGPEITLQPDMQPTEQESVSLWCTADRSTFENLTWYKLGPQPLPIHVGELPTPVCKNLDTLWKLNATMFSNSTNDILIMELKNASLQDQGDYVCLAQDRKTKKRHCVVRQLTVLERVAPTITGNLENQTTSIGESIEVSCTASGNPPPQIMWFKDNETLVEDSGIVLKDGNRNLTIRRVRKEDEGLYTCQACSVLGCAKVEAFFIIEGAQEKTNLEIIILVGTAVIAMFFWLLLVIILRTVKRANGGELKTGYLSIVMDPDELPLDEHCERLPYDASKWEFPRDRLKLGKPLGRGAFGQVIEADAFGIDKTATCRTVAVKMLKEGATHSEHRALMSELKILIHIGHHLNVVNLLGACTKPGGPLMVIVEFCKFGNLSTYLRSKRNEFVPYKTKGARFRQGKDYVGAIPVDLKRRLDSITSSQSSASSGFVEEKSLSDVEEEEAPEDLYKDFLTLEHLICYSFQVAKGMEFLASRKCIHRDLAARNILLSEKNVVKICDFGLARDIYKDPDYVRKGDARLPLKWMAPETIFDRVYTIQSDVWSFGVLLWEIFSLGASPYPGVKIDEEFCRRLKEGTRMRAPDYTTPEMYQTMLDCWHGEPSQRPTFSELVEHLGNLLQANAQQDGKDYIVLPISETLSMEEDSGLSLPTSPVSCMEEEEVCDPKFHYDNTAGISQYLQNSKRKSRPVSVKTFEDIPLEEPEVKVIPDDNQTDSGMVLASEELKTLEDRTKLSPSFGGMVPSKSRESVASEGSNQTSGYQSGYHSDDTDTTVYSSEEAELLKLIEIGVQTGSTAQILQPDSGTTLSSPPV
For data set [2], the target named is Fibroblast growth factor receptor 1 (Homo sapiens) (UniProt P11362). The experiment in a line: Inhibition of human FGFR1 using myelin basic protein as substrate at 1 uM measured after 20 mins at 30 degC by liquid scintillation counting method in presence of [gamma-32P]-ATP.
Fibroblast growth factor receptor 1 (Homo sapiens), sequence (P11362 22-822 limits assumed): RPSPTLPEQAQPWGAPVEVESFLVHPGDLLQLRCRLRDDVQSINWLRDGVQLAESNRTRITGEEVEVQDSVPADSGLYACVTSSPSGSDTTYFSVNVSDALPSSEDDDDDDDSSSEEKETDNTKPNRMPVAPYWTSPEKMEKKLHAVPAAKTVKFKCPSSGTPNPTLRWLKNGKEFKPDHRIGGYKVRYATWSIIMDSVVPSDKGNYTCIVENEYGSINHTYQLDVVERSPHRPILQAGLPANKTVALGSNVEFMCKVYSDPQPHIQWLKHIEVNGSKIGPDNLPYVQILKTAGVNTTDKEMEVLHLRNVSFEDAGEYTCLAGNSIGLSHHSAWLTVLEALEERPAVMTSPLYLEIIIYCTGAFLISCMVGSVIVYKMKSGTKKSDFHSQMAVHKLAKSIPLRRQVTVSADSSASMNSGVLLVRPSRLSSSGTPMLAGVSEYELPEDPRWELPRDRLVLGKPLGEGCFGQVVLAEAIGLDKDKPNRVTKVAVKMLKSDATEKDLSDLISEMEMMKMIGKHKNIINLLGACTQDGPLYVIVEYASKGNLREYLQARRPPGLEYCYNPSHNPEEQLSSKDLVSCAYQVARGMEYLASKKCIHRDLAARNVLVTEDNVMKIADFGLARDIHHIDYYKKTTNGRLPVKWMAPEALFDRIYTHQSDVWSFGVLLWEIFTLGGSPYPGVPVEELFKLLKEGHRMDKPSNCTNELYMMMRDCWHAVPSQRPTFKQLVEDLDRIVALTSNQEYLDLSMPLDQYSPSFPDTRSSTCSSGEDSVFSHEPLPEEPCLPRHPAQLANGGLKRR
The target in data set [3] is Tyrosine-protein kinase ABL1 (Homo sapiens) (UniProt P00519). Briefly: Inhibition of human Abl1 using myelin basic protein as substrate at 1 uM measured after 20 mins at 30 degC by liquid scintillation counting method in presence of [gamma-32P]-ATP.
Tyrosine-protein kinase ABL1 (Homo sapiens), sequence (P00519 whole entry): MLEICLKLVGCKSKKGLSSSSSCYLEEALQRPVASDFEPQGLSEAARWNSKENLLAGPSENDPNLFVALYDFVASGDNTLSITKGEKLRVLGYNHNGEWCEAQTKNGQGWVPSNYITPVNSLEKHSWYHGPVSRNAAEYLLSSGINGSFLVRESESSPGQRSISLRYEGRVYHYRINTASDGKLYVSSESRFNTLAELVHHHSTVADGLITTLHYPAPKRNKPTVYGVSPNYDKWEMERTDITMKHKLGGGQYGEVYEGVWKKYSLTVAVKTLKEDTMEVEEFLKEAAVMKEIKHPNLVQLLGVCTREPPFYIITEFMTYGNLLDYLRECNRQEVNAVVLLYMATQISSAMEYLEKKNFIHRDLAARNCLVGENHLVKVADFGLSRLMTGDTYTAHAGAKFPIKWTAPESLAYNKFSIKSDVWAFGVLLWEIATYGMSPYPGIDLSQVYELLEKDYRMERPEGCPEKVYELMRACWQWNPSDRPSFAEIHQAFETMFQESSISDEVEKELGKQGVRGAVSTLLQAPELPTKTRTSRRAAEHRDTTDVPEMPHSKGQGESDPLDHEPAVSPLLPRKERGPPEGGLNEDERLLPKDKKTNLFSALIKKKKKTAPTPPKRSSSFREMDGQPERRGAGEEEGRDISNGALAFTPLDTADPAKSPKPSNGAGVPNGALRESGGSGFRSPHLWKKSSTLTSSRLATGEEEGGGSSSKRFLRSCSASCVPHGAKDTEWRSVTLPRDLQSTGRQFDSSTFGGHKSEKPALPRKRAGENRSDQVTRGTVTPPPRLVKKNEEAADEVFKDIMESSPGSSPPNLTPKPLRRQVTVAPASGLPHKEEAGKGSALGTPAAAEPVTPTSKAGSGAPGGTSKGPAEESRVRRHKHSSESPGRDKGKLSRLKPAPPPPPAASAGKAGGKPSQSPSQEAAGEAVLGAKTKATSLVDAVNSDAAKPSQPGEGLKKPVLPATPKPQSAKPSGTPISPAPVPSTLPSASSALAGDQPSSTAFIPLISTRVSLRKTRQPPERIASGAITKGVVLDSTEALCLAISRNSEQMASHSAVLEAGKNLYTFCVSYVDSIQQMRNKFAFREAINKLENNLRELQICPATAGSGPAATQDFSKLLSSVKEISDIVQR
Data set [4] has as its target Proto-oncogene tyrosine-protein kinase Src (Homo sapiens) (UniProt P12931). Briefly: Inhibition of human Src using myelin basic protein as substrate at 1 uM measured after 20 mins at 30 degC by liquid scintillation counting method in presence of [gamma-32P]-ATP.
Data set [5] deals with Platelet-derived growth factor receptor beta (Homo sapiens) (UniProt P09619). Briefly: Inhibition of human PDGFR-beta at 1 uM measured after 20 mins at 30 degC by liquid scintillation counting method in presence of [gamma-32P]-ATP.
Platelet-derived growth factor receptor beta (Homo sapiens), sequence (P09619 whole entry): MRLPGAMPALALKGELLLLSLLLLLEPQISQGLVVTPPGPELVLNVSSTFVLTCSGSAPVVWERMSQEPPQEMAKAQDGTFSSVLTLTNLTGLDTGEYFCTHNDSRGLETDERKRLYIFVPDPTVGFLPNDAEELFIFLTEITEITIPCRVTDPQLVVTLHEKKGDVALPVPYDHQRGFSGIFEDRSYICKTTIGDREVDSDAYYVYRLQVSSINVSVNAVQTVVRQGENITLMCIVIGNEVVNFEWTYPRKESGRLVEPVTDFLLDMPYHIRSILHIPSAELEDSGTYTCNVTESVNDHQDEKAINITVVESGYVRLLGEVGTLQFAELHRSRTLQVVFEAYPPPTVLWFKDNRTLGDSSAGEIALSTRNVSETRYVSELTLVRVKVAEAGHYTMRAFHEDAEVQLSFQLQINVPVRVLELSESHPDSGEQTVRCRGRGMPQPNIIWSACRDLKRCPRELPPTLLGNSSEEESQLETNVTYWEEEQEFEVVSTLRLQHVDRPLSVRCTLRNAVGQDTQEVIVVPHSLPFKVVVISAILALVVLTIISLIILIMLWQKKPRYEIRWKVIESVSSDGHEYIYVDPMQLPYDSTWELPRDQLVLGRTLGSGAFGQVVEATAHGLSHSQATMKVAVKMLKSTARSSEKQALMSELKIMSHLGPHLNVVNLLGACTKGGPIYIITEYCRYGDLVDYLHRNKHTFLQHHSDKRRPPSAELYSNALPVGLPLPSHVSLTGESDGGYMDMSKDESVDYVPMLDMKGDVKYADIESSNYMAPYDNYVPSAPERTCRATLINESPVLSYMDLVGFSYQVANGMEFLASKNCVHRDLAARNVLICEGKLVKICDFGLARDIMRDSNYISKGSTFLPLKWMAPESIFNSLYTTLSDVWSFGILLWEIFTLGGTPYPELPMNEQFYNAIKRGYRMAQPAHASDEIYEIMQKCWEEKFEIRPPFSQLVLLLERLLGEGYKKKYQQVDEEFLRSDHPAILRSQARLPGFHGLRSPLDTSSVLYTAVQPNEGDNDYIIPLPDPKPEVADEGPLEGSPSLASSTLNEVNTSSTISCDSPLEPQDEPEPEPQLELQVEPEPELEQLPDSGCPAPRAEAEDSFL
In data set [6] the target is Serine/threonine-protein kinase mTOR (Homo sapiens) (UniProt P42345). The experiment in a line: Inhibition of human mTOR using PHAS-1 as substrate at 1 uM measured after 20 mins at 30 degC by liquid scintillation counting method in presence of [gamma-32P]-ATP.
The species named for another data set is Homo sapiens. Briefly: Inhibition of human PI3K using phosphatidylinositol 4,5-diphosphate as substrate at 1 uM measured after 20 mins at 30 degC by liquid scintillation counting method in presence of [gamma-32P]-ATP.
The nature of data set [7]: Reduction of COL1A1 mRNA expression in healthy human HSC cells at 1 uM by RT-PCR analysis. It counts as functional, cell-based. The essentials:
(§1)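 HSCs or ISEMFs were treated with compound for 24 h. Total RNA was extracted and DNase I-treated, then used for quantitative PCR of the target transcript. Values were normalized to 18S rRNA and relative change was calculated by the ΔΔCT method. Triplicate per isolated cell batch.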

The nature of data set [8]: Reduction of COL1A1 mRNA expression in crohn's disease patient isolated ISEMF at 1 uM by RT-PCR analysis. It counts as functional. Conditions: Homo sapiens. Put shortly:
as §1

Data set [9] is described as follows: Reduction of COL1A1 mRNA expression in healthy human ISEMF at 1 uM by RT-PCR analysis. It counts as functional. Put shortly: as §1
Data set [10] is described as follows: Cytotoxicity against human HSC cells assessed as cell viability at 1 uM after 72 hrs by MTT assay. The class given is cell-based. Put shortly: (§2)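 MTT viability in primary human HSCs or ISEMFs seeded at 2 × 10³ cells/well. Cells were exposed to compound for 72 h, then to MTT 0.50 mg/ml for 4 h. Viability is expressed as % of the respective untreated cells. Triplicate per isolated cell batch.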

Data set [11] in a line: Cytotoxicity against healthy human ISEMF assessed as cell viability at 1 uM after 72 hrs by MTT assay. The essentials: as §2
(Tetrazolium dyes change colour on reduction, which living cells bring about.)

Data set [12] is described as follows: Cytotoxicity against crohn's disease patient isolated ISEMF assessed as cell viability at 1 uM after 72 hrs by MTT assay. The following applies: human. Put shortly: as §2
A short description of data set [13]: Reduction of FN1 mRNA expression in human HSC cells at 1 uM by RT-PCR analysis. It counts as functional, cell-based. The essentials: as §1
Data set [14] in a line: Reduction of FN1 mRNA expression in healthy human ISEMF at 1 uM by RT-PCR analysis. It counts as functional. Put shortly:
as §1

A short description of data set [15]: Reduction of FN1 mRNA expression in crohn's disease patient isolated ISEMF at 1 uM by RT-PCR analysis. Conditions: Homo sapiens. The class given is functional. Put shortly: as §1
A short description of data set [16]: Reduction of TIMP1 mRNA expression in human HSC cells at 1 uM by RT-PCR analysis. The class given is functional, cell-based. Put shortly:
as §1

Data set [17] is described as follows: Reduction of TIMP1 mRNA expression in healthy human ISEMF at 1 uM by RT-PCR analysis. It counts as functional. Put shortly: as §1
Data set [18] is described as follows: Reduction of TIMP1 mRNA expression in crohn's disease patient isolated ISEMF at 1 uM by RT-PCR analysis. It counts as functional. The following applies: Homo sapiens. The essentials: as §1

Proto-oncogene tyrosine-protein kinase Src (Homo sapiens), sequence (P12931 2-536 limits assumed): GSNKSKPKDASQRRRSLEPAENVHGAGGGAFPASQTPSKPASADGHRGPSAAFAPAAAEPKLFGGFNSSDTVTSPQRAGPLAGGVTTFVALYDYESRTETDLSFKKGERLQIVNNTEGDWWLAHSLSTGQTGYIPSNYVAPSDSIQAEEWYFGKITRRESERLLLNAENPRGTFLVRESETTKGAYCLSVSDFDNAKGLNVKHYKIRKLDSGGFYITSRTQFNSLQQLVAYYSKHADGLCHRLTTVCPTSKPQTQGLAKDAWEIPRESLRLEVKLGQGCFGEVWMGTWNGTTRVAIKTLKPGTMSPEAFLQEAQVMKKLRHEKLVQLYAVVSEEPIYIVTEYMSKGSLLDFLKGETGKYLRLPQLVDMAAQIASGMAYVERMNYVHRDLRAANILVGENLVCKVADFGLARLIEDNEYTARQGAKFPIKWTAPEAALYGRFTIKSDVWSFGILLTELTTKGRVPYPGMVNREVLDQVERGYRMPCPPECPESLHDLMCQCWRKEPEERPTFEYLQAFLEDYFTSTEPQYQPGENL

As to `COc1cc2ncn(Cc3cccc(-c4ccccc4)c3)c(=O)c2cc1OC`, the inhibition (usually the change of the read-out against control, counted positive when it falls) was 33% in data set [1]; 13% in [2]; 0% in data set [3]; 0% in data set [4]; 4% in data set [5]; 34% in data set [6]. The inhibition in the data set listed under Homo sapiens is 21%.

In the case of `O=c1c2cc3c(cc2ncn1Cc1cccc(-c2ccccc2)c1)OCO3`, the inhibition in data set [1] was found to be 35%; in data set [2] it was 8%; in data set [3] it was 0%; in [4] it was 0%; in data set [5] it was 0%; in data set [6], 0%. In the data set filed under Homo sapiens, the inhibition came out at 0%. For the same compound, the result in [7], in [8] and in [9] was Active. In addition, the Activity entry in [10], in [11] and in [12] was “Non-toxic” throughout.

With `COc1cc2ncn(CC(=O)c3ccc(Br)cc3)c(=O)c2cc1OC`, the inhibition in data set [1] turned out to be 53%; in data set [2] it was 7%; in data set [3], 0%; in data set [4] it was 4%; in data set [5] it was 1%; in [6], 17%. Also, in the data set filed under Homo sapiens, the inhibition amounted to 0%. In addition, the outcome in data set [13], in data set [15], in [16] and in data set [18] was Active. Further, the outcome in data set [14] and in data set [17] was inactive. Also, the Activity entry in data set [10], in data set [11] and in data set [12] was “Non-toxic” each time.

In the case of `O=c1c2cc3c(cc2ncn1Cc1ccc(Br)cc1)OCCO3`, the inhibition in [1] stood at 12%; in data set [2], 1%; in [3] it was 0%; in [4] it was 0%; in data set [5] it was 1%; in [6], 13%. In addition, the inhibition in the data set listed under Homo sapiens was 0%.

`COc1cc2ncn(Cc3ccc(Br)cc3)c(=O)c2cc1OC`: the inhibition is 25% in data set [1]; 14% in data set [2]; 0% in [3]; 0% in data set [4]; 0% in data set [5]; 25% in data set [6]. Also, the inhibition in the data set listed under Homo sapiens worked out at 0%.

As to `Clc1ccc(Nc2nnc(Cc3ccncc3)c3ccccc23)cc1` [VATALANIB], the inhibition in data set [2] stood at 31%; in [3], 25%; in data set [4], 16%; in data set [5], 72%; in [6] it was 49%; in the data set filed under Homo sapiens, 18%. Besides, the outcome in data set [7], in data set [8], in data set [9], in data set [13], in [15] and in [16] was Active. The result in data set [18] was Active. Further, the outcome in data set [14] and in data set [17] was inactive. Also, the Activity result in data set [10], in [11] and in data set [12] was “Toxic” each time.

Regarding `COc1cc2ncn(Cc3cccc(Br)c3)c(=O)c2cc1OC`, the inhibition turned out to be 31% in data set [1]; 11% in [2]; 0% in [3]; 0% in [4]; 22% in data set [5]; 18% in data set [6]. In addition, the inhibition in the data set listed under Homo sapiens was 15%. For the same compound, the outcome in data set [7], in [8], in data set [9], in data set [13], in [14] and in data set [15] was inactive. Also, the result in data set [16], in [17] and in data set [18] was inactive. The Activity result in data set [10], in data set [11] and in [12] was “Non-toxic” each time.

As for `O=C(Cn1cnc2cc3c(cc2c1=O)OCCO3)c1ccc(Br)cc1`, the inhibition in data set [1] is 35%; in data set [2] it was 18%; in data set [3], 0%; in data set [4], 0%; in [5], 1%; in data set [6], 23%. In the data set listed under Homo sapiens, the inhibition came out at 17%. In addition, the outcome in data set [7], in [8] and in data set [9] was Active. The Activity entry in data set [10], in data set [11] and in data set [12] was “Non-toxic” in each case.

Take `O=c1c2cc3c(cc2ncn1CC(O)c1cccc(Cl)c1)OCCO3` (stereo unspecified): the inhibition in data set [1] stood at 26%; in [2], 5%; in data set [3], 1%; in data set [4] it was 0%; in data set [5], 0%; in data set [6], 1%. Besides, the inhibition in the data set filed under Homo sapiens came out at 0%. Also, the result in [7], in data set [8], in data set [9], in [13], in data set [14] and in data set [15] was inactive. Moreover, the outcome in data set [16], in [17] and in data set [18] was inactive. The Activity result in [10], in data set [11] and in [12] was “Non-toxic” in each case.

Take `O=c1c2cc3c(cc2ncn1Cc1ccc(-c2ccccc2)cc1)OCO3`: the inhibition in data set [1] stood at 25%; in data set [2], 6%; in data set [3], 4%; in [4], 0%; in data set [5] it was 4%; in data set [6], 10%. For the same compound, the inhibition in the data set listed under Homo sapiens is 0%.

Take `O=c1c2cc3c(cc2ncn1Cc1ccc(-c2ccccc2)cc1)OCCO3`: the inhibition came out at 45% in [1]; 10% in data set [2]; 0% in [3]; 5% in [4]; 13% in data set [5]; 37% in data set [6]. In addition, the inhibition in the data set listed under Homo sapiens worked out at 25%. Moreover, the outcome in data set [7], in data set [8] and in data set [9] was Active. For the same compound, the Activity result in data set [10], in data set [11] and in data set [12] was “Non-toxic” in each case.

Regarding `O=c1c2cc3c(cc2ncn1Cc1cccc(Br)c1)OCCO3`, the inhibition in data set [1] is 12%; in data set [2], 7%; in data set [3], 0%; in [4] it was 0%; in data set [5] it was 0%; in data set [6], 28%. Besides, the inhibition in the data set listed under Homo sapiens was 28%.
